In brackets after ≈: the same amount, converted by molar mass.

For data set [1], the system named is L1210. Description: Cytotoxicity against mouse L1210 cells assessed as zone units at 6.8 mg/mL by disk diffusion soft agar colony formation assay. Format: functional. In outline: (§1)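 Soft agar colony formation with disk diffusion. Sample dissolved in 250 µL DMSO; a 15 µL aliquot at the stated concentration is spotted on a cellulose disk laid on agar containing the cells. After incubation, the zone of colony inhibition is measured in zone units (200 zu = 6 mm). Activity is defined as ≥300 zu.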
(Agar diffusion results depend on both activity and mobility in agar.)

Data set [2] deals with MC-38. Nature of the data set: Cytotoxicity against mouse C38 cells assessed as zone units at 6.8 mg/mL by disk diffusion soft agar colony formation assay. Format: functional. In a few lines:
as §1

The nature of data set [3]: Cytotoxicity against mouse CFU-GM cells assessed as zone units at 6.8 mg/mL by disk diffusion soft agar colony formation assay. Format: cell-based. In outline: as §1
Data set [4] can be described thus: Cytotoxicity against human H116 cells assessed as zone units at 6.8 mg/mL by disk diffusion soft agar colony formation assay. Format: functional. In outline:
as §1

Data set [5] in a line: Cytotoxicity against human H125 cells assessed as zone units at 6.8 mg/mL by disk diffusion soft agar colony formation assay. It is filed as functional. In outline: as §1
The test system of another data set is MDA-MB-435. Description: Cytotoxicity against human MDA-MB-435 after 48 hrs by SRB assay. The settings on record: MDA-MB-435, 48 h. Format: functional, cell-based. In a few lines:
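MDA-MB-435 cells plated and left to attach and grow 24 h, then exposed to compound or ethanol vehicle for 48 h. Cells fixed with 10% trichloroacetic acid, stained with 0.4% sulforhodamine B, absorbance read at 560 nm. Full dose–response in triplicate; IC50 (50% proliferation inhibition) taken from the linear portion of the log-dose–response curve.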

Data set [6] relates to L1210. Description: Cytotoxicity against mouse L1210 cells assessed as zone units at 8.0 mg/mL by disk diffusion soft agar colony formation assay. Format: functional. In outline:
as §1

Data set [7] deals with MC-38. Nature of the data set: Cytotoxicity against mouse C38 cells assessed as zone units at 8.0 mg/mL by disk diffusion soft agar colony formation assay. Format: functional. In outline:
as §1

The nature of data set [8]: Cytotoxicity against mouse CFU-GM cells assessed as zone units at 8.0 mg/mL by disk diffusion soft agar colony formation assay. It is filed as cell-based. In a few lines:
as §1

Data set [9] in a line: Cytotoxicity against human H116 cells assessed as zone units at 8.0 mg/mL by disk diffusion soft agar colony formation assay. Format: functional. In outline:
as §1

A short description of data set [10]: Cytotoxicity against human H125 cells assessed as zone units at 8.0 mg/mL by disk diffusion soft agar colony formation assay. It is filed as functional. In a few lines:
as §1

In data set [11] the test system is L1210. Nature of the data set: Cytotoxicity against mouse L1210 cells assessed as zone units at 4.0 mg/mL by disk diffusion soft agar colony formation assay. It is filed as functional. In outline:
as §1

Data set [12] concerns MC-38. Nature of the data set: Cytotoxicity against mouse C38 cells assessed as zone units at 4.0 mg/mL by disk diffusion soft agar colony formation assay. It is filed as functional. In a few lines:
as §1

Data set [13] can be described thus: Cytotoxicity against mouse CFU-GM cells assessed as zone units at 4.0 mg/mL by disk diffusion soft agar colony formation assay. It is filed as cell-based. In a few lines:
as §1

For data set [14], the system named is CCRF-CEM. Nature of the data set: Cytotoxicity against human CEM cells assessed as zone units at 4.0 mg/mL by disk diffusion soft agar colony formation assay. It is filed as functional. In a few lines:
as §1

Data set [15] in a line: Cytotoxicity against human H116 cells assessed as zone units at 4.0 mg/mL by disk diffusion soft agar colony formation assay. Format: functional. In a few lines: as §1
Data set [16] in a line: Cytotoxicity against human H125 cells assessed as zone units at 4.0 mg/mL by disk diffusion soft agar colony formation assay. It is filed as functional. In outline:
as §1

The test system of data set [17] is L1210. Nature of the data set: Cytotoxicity against mouse L1210 cells assessed as zone units at 6.0 mg/mL by disk diffusion soft agar colony formation assay. Format: functional. In outline: as §1
The subject of data set [18] is MC-38. Description: Cytotoxicity against mouse C38 cells assessed as zone units at 6.0 mg/mL by disk diffusion soft agar colony formation assay. Format: functional. In a few lines: as §1
Data set [19] in a line: Cytotoxicity against mouse CFU-GM cells assessed as zone units at 6.0 mg/mL by disk diffusion soft agar colony formation assay. Format: cell-based. In a few lines: as §1
The nature of data set [20]: Cytotoxicity against human H116 cells assessed as zone units at 6.0 mg/mL by disk diffusion soft agar colony formation assay. It is filed as functional. In a few lines: as §1
Data set [21] is described as follows: Cytotoxicity against human H125 cells assessed as zone units at 6.0 mg/mL by disk diffusion soft agar colony formation assay. It is filed as functional. In outline:
as §1

Data set [22] relates to L1210. Description: Cytotoxicity against mouse L1210 cells assessed as zone units at 11.6 mg/mL by disk diffusion soft agar colony formation assay. It is filed as functional. In outline: as §1
The test system of data set [23] is MC-38. Nature of the data set: Cytotoxicity against mouse C38 cells assessed as zone units at 11.6 mg/mL by disk diffusion soft agar colony formation assay. It is filed as functional. In a few lines:
as §1

Data set [24] can be described thus: Cytotoxicity against mouse CFU-GM cells assessed as zone units at 11.6 mg/mL by disk diffusion soft agar colony formation assay. Format: cell-based. In a few lines:
as §1

In data set [25] the test system is CCRF-CEM. Nature of the data set: Cytotoxicity against human CEM cells assessed as zone units at 11.6 mg/mL by disk diffusion soft agar colony formation assay. It is filed as functional. In a few lines:
as §1

The nature of data set [26]: Cytotoxicity against human H116 cells assessed as zone units at 11.6 mg/mL by disk diffusion soft agar colony formation assay. It is filed as functional. In outline:
as §1

The nature of data set [27]: Cytotoxicity against human H125 cells assessed as zone units at 11.6 mg/mL by disk diffusion soft agar colony formation assay. Format: functional. In outline:
as §1

Take `COC1=CC(=O)[C@]2(C)O[C@@]23C[C@@H](C)O[C@@]13O`: the Activity is 50 Zone units with L1210 [1]; 200 Zone units in the data set on MC-38 [2]; 0 Zone units in [3]; 0 Zone units in [4]; 0 Zone units in [5]. This compound registered an IC50 in the data set with MDA-MB-435 above 10 µg/mL.

Regarding `COC1=CC(=O)[C@]2(C)O[C@@]23CC(C)OC13O` (stereo partly drawn) [(+)-EPOXYSERINONE B], the Activity was 250 Zone units with L1210 [6]; 400 Zone units with MC-38 [7]; 400 Zone units in [8]; 200 Zone units in data set [9]; 50 Zone units in [10]. Besides, the IC50 in the data set on MDA-MB-435 is above 10 µg/mL.

With `COC1=CC(=O)C(C)=C(C[C@H](C)OC=O)C1=O` [(+)-FORMYLANSERINONE B], the Activity came to 550 Zone units with L1210 [11]; 250 Zone units in the data set with MC-38 [12]; 600 Zone units in data set [13]; 550 Zone units with CCRF-CEM [14]; 400 Zone units in data set [15]; 350 Zone units in [16]. In the data set with MDA-MB-435, this compound returned an IC50 of 2.9 µg/mL (≈ 12.2 µM).

Regarding `COC1=CC(=O)C(C)=C(CC(C)=O)C1=O` [ANSERINONE A], the Activity was 300 Zone units with L1210 [17]; 300 Zone units in the data set with MC-38 [18]; 150 Zone units in [19]; 50 Zone units in data set [20]; 50 Zone units in data set [21]. The same compound yielded an IC50 with MDA-MB-435 of 2.22 µg/mL (≈ 10.7 µM).

`COC1=CC(=O)C(C)=C(C[C@H](C)O)C1=O` [ANSERINONE B]: the Activity worked out at 700 Zone units with L1210 [22]; 400 Zone units in the data set with MC-38 [23]; 650 Zone units in data set [24]; 650 Zone units in the data set with CCRF-CEM [25]; 400 Zone units in data set [26]; 400 Zone units in data set [27]. Moreover, in the data set on MDA-MB-435, the IC50 is 3.6 µg/mL (≈ 17.1 µM).

As a reminder, the IC50 is the concentration needed to halve the response being measured.

The values are drawn from ChEMBL document CHEMBL1146496, “Expanding the strategies in natural product studies of marine-derived fungi: a chemical investigation of penicillium obtained from deep water sediment” (J Nat Prod, 2004).
